Reference: PMC3902791 (Molecular imaging and biology : MIB : the official …, 2012)
Several values for one entry are separate records, joined by “and”; a condition that tells them apart may be missing. Identical values can stand only once. Like-named read-outs stand apart in the source and are kept apart here.

Parameters: species or system human
Summary of the method: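 Organ time–activity curves came from whole-body scan VOI data. These were fitted mono-exponentially in five animals; in the sixth, with two scans, a linear fit to the log values was used. Time-integrated activity coefficients were scaled by the ratio of body-mass-normalised human to CT-derived macaque organ masses. Intestinal values were split in thirds across small intestine, ULI and LLI. Organ doses (mSv/MBq) were computed per animal with the OLINDA/EXM 1.1 adult male model.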

O=C(O)C[18F] [^18F-FACE, ^18F-fluoroacetate]
Dose to adult human model, Total body (All, Mean±SD): 0.011±0.002 mSv/MBq
ED effective dose, adult human model (All, Mean±SD): 0.0211 mSv/MBq and 0.021±0.004 mSv/MBq
EDE effective dose equivalent, adult human model (All, Mean±SD): 0.023±0.004 mSv/MBq
Organ dose to adult human model, Adrenals (All, Mean±SD): 0.013±0.002 mSv/MBq
Organ dose to adult human model, Brain (All, Mean±SD): 0.00762 mSv/MBq and 0.008±0.002 mSv/MBq
Organ dose to adult human model, Breasts (All, Mean±SD): 0.00774 mSv/MBq and 0.008±0.001 mSv/MBq
Organ dose to adult human model, Gallbladder wall (All, Mean±SD): 0.0288 mSv/MBq and 0.029±0.010 mSv/MBq
Organ dose to adult human model, Heart wall (All, Mean±SD): 0.025±0.010 mSv/MBq
Organ dose to adult human model, Kidneys (All, Mean±SD): 0.0342 mSv/MBq and 0.034±0.008 mSv/MBq
Organ dose to adult human model, LLI wall (lower large intestine) (All, Mean±SD): 0.075±0.027 mSv/MBq
Organ dose to adult human model, Liver (All, Mean±SD): 0.0307 mSv/MBq and 0.031±0.021 mSv/MBq
Organ dose to adult human model, Lungs (All, Mean±SD): 0.010±0.002 mSv/MBq
Organ dose to adult human model, Muscle (All, Mean±SD): 0.010±0.002 mSv/MBq
Organ dose to adult human model, Osteogenic cells (All, Mean±SD): 0.014±0.003 mSv/MBq
Organ dose to adult human model, Ovaries (All, Mean±SD): 0.016±0.002 mSv/MBq
Organ dose to adult human model, Pancreas (All, Mean±SD): 0.013±0.002 mSv/MBq
Organ dose to adult human model, Red marrow (All, Mean±SD): 0.0102 mSv/MBq and 0.010±0.002 mSv/MBq
Organ dose to adult human model, Skin (All, Mean±SD): 0.007±0.001 mSv/MBq
Organ dose to adult human model, Small intestine (All, Mean±SD): 0.037±0.011 mSv/MBq
Organ dose to adult human model, Spleen (All, Mean±SD): 0.011±0.002 mSv/MBq
Organ dose to adult human model, Stomach wall (All, Mean±SD): 0.012±0.002 mSv/MBq
Organ dose to adult human model, Testes (All, Mean±SD): 0.009±0.001 mSv/MBq
Organ dose to adult human model, Thymus (All, Mean±SD): 0.010±0.002 mSv/MBq
Organ dose to adult human model, Thyroid (All, Mean±SD): 0.00888 mSv/MBq and 0.009±0.002 mSv/MBq
Organ dose to adult human model, ULI wall (upper large intestine) (All, Mean±SD): 0.056±0.019 mSv/MBq
Organ dose to adult human model, Urinary bladder wall (All, Mean±SD): 0.021±0.010 mSv/MBq
Organ dose to adult human model, Uterus (All, Mean±SD): 0.014±0.003 mSv/MBq
Dose to adult human model, Total body (Female, Mean±SD): 0.010±0.002 mSv/MBq
ED effective dose, adult human model (Female, Mean±SD): 0.018±0.001 mSv/MBq
EDE effective dose equivalent, adult human model (Female, Mean±SD): 0.020±0.001 mSv/MBq
Organ dose to adult human model, Adrenals (Female, Mean±SD): 0.012±0.002 mSv/MBq
Organ dose to adult human model, Brain (Female, Mean±SD): 0.007±0.002 mSv/MBq
Organ dose to adult human model, Breasts (Female, Mean±SD): 0.007±0.002 mSv/MBq
Organ dose to adult human model, Gallbladder wall (Female, Mean±SD): 0.031±0.013 mSv/MBq
Organ dose to adult human model, Heart wall (Female, Mean±SD): 0.019±0.006 mSv/MBq
Organ dose to adult human model, Kidneys (Female, Mean±SD): 0.031±0.010 mSv/MBq
Organ dose to adult human model, LLI wall (lower large intestine) (Female, Mean±SD): 0.058±0.005 mSv/MBq
Organ dose to adult human model, Liver (Female, Mean±SD): 0.021 ±0.009 mSv/MBq
Organ dose to adult human model, Lungs (Female, Mean±SD): 0.009±0.002 mSv/MBq
Organ dose to adult human model, Muscle (Female, Mean±SD): 0.009±0.002 mSv/MBq
Organ dose to adult human model, Osteogenic cells (Female, Mean±SD): 0.014±0.004 mSv/MBq
Organ dose to adult human model, Ovaries (Female, Mean±SD): 0.016±0.002 mSv/MBq
Organ dose to adult human model, Pancreas (Female, Mean±SD): 0.012±0.002 mSv/MBq
Organ dose to adult human model, Red marrow (Female, Mean±SD): 0.009±0.002 mSv/MBq
Organ dose to adult human model, Skin (Female, Mean±SD): 0.007±0.002 mSv/MBq
Organ dose to adult human model, Small intestine (Female, Mean±SD): 0.030±0.002 mSv/MBq
Organ dose to adult human model, Spleen (Female, Mean±SD): 0.010±0.003 mSv/MBq
Organ dose to adult human model, Stomach wall (Female, Mean±SD): 0.011±0.002 mSv/MBq
Organ dose to adult human model, Thymus (Female, Mean±SD): 0.009±0.002 mSv/MBq
Organ dose to adult human model, Thyroid (Female, Mean±SD): 0.009±0.003 mSv/MBq
Organ dose to adult human model, ULI wall (upper large intestine) (Female, Mean±SD): 0.044±0.003 mSv/MBq
Organ dose to adult human model, Urinary bladder wall (Female, Mean±SD): 0.017±0.004 mSv/MBq
Organ dose to adult human model, Uterus (Female, Mean±SD): 0.014±0.003 mSv/MBq
Dose to adult human model, Total body (Male, Mean±SD): 0.012±0.001 mSv/MBq
ED effective dose, adult human model (Male, Mean±SD): 0.025±0.003 mSv/MBq
EDE effective dose equivalent, adult human model (Male, Mean±SD): 0.027±0.003 mSv/MBq
Organ dose to adult human model, Adrenals (Male, Mean±SD): 0.014±0.002 mSv/MBq
Organ dose to adult human model, Brain (Male, Mean±SD): 0.008±0.001 mSv/MBq
Organ dose to adult human model, Breasts (Male, Mean±SD): 0.008±0.001 mSv/MBq
Organ dose to adult human model, Gallbladder wall (Male, Mean±SD): 0.027±0.008 mSv/MBq
Organ dose to adult human model, Heart wall (Male, Mean±SD): 0.031±0.010 mSv/MBq
Organ dose to adult human model, Kidneys (Male, Mean±SD): 0.037±0.008 mSv/MBq
Organ dose to adult human model, LLI wall (lower large intestine) (Male, Mean±SD): 0.091±0.031 mSv/MBq
Organ dose to adult human model, Liver (Male, Mean±SD): 0.040±0.026 mSv/MBq
Organ dose to adult human model, Lungs (Male, Mean±SD): 0.010±0.001 mSv/MBq
Organ dose to adult human model, Muscle (Male, Mean±SD): 0.010±0.001 mSv/MBq
Organ dose to adult human model, Osteogenic cells (Male, Mean±SD): 0.015±0.001 mSv/MBq
Organ dose to adult human model, Pancreas (Male, Mean±SD): 0.015±0.001 mSv/MBq
Organ dose to adult human model, Red marrow (Male, Mean±SD): 0.011±0.001 mSv/MBq
Organ dose to adult human model, Skin (Male, Mean±SD): 0.008±0.001 mSv/MBq
Organ dose to adult human model, Small intestine (Male, Mean±SD): 0.044±0.012 mSv/MBq
Organ dose to adult human model, Spleen (Male, Mean±SD): 0.012±0.001 mSv/MBq
Organ dose to adult human model, Stomach wall (Male, Mean±SD): 0.013±0.001 mSv/MBq
Organ dose to adult human model, Testes (Male, Mean±SD): 0.009±0.001 mSv/MBq
Organ dose to adult human model, Thymus (Male, Mean±SD): 0.010±0.001 mSv/MBq
Organ dose to adult human model, Thyroid (Male, Mean±SD): 0.009±0.001 mSv/MBq
Organ dose to adult human model, ULI wall (upper large intestine) (Male, Mean±SD): 0.068±0.021 mSv/MBq
Organ dose to adult human model, Urinary bladder wall (Male, Mean±SD): 0.025±0.015 mSv/MBq
estimated effective dose for an adult human (administration of 185–370 MBq): 3.90–7.81 mSv
radiation absorbed dose, intestines (adult male model): 0.0366–0.0745 mSv/MBq
Dose to adult human model, Total body (from animal 1, male): 0.012 mSv/MBq
ED effective dose, adult human model (from animal 1, male): 0.022 mSv/MBq
EDE effective dose equivalent, adult human model (from animal 1, male): 0.024 mSv/MBq
Organ dose to adult human model, Adrenals (from animal 1, male): 0.016 mSv/MBq
Organ dose to adult human model, Brain (from animal 1, male): 0.007 mSv/MBq
Organ dose to adult human model, Breasts (from animal 1, male): 0.008 mSv/MBq
Organ dose to adult human model, Gallbladder wall (from animal 1, male): 0.031 mSv/MBq
Organ dose to adult human model, Heart wall (from animal 1, male): 0.035 mSv/MBq
Organ dose to adult human model, Kidneys (from animal 1, male): 0.046 mSv/MBq
Organ dose to adult human model, LLI wall (lower large intestine) (from animal 1, male): 0.058 mSv/MBq
Organ dose to adult human model, Liver (from animal 1, male): 0.067 mSv/MBq
Organ dose to adult human model, Lungs (from animal 1, male): 0.011 mSv/MBq
Organ dose to adult human model, Muscle (from animal 1, male): 0.010 mSv/MBq
Organ dose to adult human model, Osteogenic cells (from animal 1, male): 0.014 mSv/MBq
Organ dose to adult human model, Pancreas (from animal 1, male): 0.016 mSv/MBq
Organ dose to adult human model, Red marrow (from animal 1, male): 0.011 mSv/MBq
Organ dose to adult human model, Skin (from animal 1, male): 0.007 mSv/MBq
Organ dose to adult human model, Small intestine (from animal 1, male): 0.031 mSv/MBq
Organ dose to adult human model, Spleen (from animal 1, male): 0.012 mSv/MBq
Organ dose to adult human model, Stomach wall (from animal 1, male): 0.013 mSv/MBq
Organ dose to adult human model, Testes (from animal 1, male): 0.009 mSv/MBq
Organ dose to adult human model, Thymus (from animal 1, male): 0.010 mSv/MBq
Organ dose to adult human model, Thyroid (from animal 1, male): 0.009 mSv/MBq
Organ dose to adult human model, ULI wall (upper large intestine) (from animal 1, male): 0.045 mSv/MBq
Organ dose to adult human model, Urinary bladder wall (from animal 1, male): 0.042 mSv/MBq
Dose to adult human model, Total body (from animal 2, male): 0.012 mSv/MBq
ED effective dose, adult human model (from animal 2, male): 0.025 mSv/MBq
EDE effective dose equivalent, adult human model (from animal 2, male): 0.027 mSv/MBq
Organ dose to adult human model, Adrenals (from animal 2, male): 0.014 mSv/MBq
Organ dose to adult human model, Brain (from animal 2, male): 0.007 mSv/MBq
Organ dose to adult human model, Breasts (from animal 2, male): 0.008 mSv/MBq
Organ dose to adult human model, Gallbladder wall (from animal 2, male): 0.033 mSv/MBq
Organ dose to adult human model, Heart wall (from animal 2, male): 0.038 mSv/MBq
Organ dose to adult human model, Kidneys (from animal 2, male): 0.032 mSv/MBq
Organ dose to adult human model, LLI wall (lower large intestine) (from animal 2, male): 0.096 mSv/MBq
Organ dose to adult human model, Liver (from animal 2, male): 0.041 mSv/MBq
